Measured values reported in ChEMBL document CHEMBL1154998, “Enantioselective synthesis of (R)-(+)- and (S)-(-)-higenamine and their analogues with effects on platelet aggregation and experimental animal model of disseminated intravascular coagulation” (Bioorg Med Chem Lett, 2008).
Active and inactive are the calls of the source. No cut-off for these calls is given here.

How the values were obtained:
Platelet [1] = assay: Inhibition of epinephrine-induced platelet aggregation in rat blood; assay type: functional, cell-based
Platelet [2] = assay: Inhibition of NaAA-induced platelet aggregation in rat blood; assay type: functional, cell-based
Platelet [3] = assay: Inhibition of U46619-induced platelet aggregation in rat blood; assay type: functional, cell-based
Rattus norvegicus [4] = assay: Effect on LPS-induced Sprague-Dawley rat disseminated intravascular coagulation model assessed as amelioration of increased fibrin degradation product levels at 10 mg/day or 25 mg/day, po after 2 hrs of fasting for 2 consecutive days; assay type: functional, organism-based
In short: (§1)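 Male Sprague–Dawley rats (230–270 g) dosed orally in distilled water once daily for 2 days. Ketamine anaesthesia 1 h after the second dose, then LPS 20 mg/kg in saline infused into the tail vein for 3 h. Citrated plasma was used for PT, aPTT and fibrinogen, serum for FDP (semi-quantitative kit, dilution method), and serum by analyzer for AST and BUN. Mean ± SEM, ANOVA with Tukey HSD, n = 6–13 per group.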

Rattus norvegicus [5] = assay: Effect on LPS-induced Sprague-Dawley rat disseminated intravascular coagulation model assessed as amelioration of increased urea nitrogen levels at 10 mg/day or 25 mg/day, po after 2 hrs of fasting for 2 consecutive days; assay type: functional, organism-based; in short: as §1
Rattus norvegicus [6] = assay: Effect on LPS-induced Sprague-Dawley rat disseminated intravascular coagulation model assessed as prolongation of prothrombin time at 10 mg/day or 25 mg/day, po after 2 hrs of fasting for 2 consecutive days; assay type: functional, organism-based; in short: as §1
Rattus norvegicus [7] = assay: Effect on LPS-induced Sprague-Dawley rat disseminated intravascular coagulation model assessed as prolongation of activated partial […] time at 10 mg/day or 25 mg/day, po after 2 hrs of fasting for 2 consecutive days; assay type: functional, organism-based; in short: as §1
Rattus norvegicus [8] = assay: Effect on Sprague-Dawley rat disseminated intravascular coagulation model assessed as suppression of LPS-induced aspartate aminotransferase levels at 10 mg/day or 25 mg/day, po after 2 hrs of fasting for 2 consecutive days; assay type: functional, organism-based; in short: as §1
Platelet [9] = assay: Inhibition of collagen-induced platelet aggregation in rat blood; assay type: functional, cell-based
In short: (§2)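 Rat heart blood in 2.2% citrate, spun at 200g for 10 min to give PRP, adjusted to 400–450 × 10⁶ platelets/ml with saline. PRP pre-incubated 3 min, then sample or vehicle added, with ADP (2–5 × 10⁻⁶ M) or collagen (2–5 × 10⁻⁶ g/ml) added 1 min later. Aggregation read on an aggregometer and the 50% inhibitory concentration determined.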

Platelet [10] = assay: Inhibition of ADP-induced platelet aggregation in rat blood; assay type: functional, cell-based; in short: as §2
Rattus norvegicus [11] = assay: Effect on Sprague-Dawley rat disseminated intravascular coagulation model assessed as prevention of LPS-induced decrease in fibrinogen level at 10 mg/day or 25 mg/day, po after 2 hrs of fasting for 2 consecutive days; assay type: functional, organism-based; in short: as §1

Oc1cc2c(cc1O)[C@@H](Cc1cccc3ccccc13)NCC2
IC50 (Platelet [1]): 2.4 µM
IC50 (Platelet [2]): 11 µM
IC50 (Platelet [3]): 20 µM
Activity (Rattus norvegicus [4]): Active
Activity (Rattus norvegicus [5]): Active
Activity (Rattus norvegicus [6]): Active
Activity (Rattus norvegicus [7]): Active

Oc1cc2c(cc1O)[C@@H](Cc1ccc3ccccc3c1)NCC2
IC50 (Platelet [1]): 15 µM
IC50 (Platelet [2]): 7.9 µM
IC50 (Platelet [3]): 49 µM
Activity (Rattus norvegicus [4]): Active
Activity (Rattus norvegicus [5]): Active
Activity (Rattus norvegicus [6]): Active
Activity (Rattus norvegicus [7]): Active
Activity (Rattus norvegicus [8]): Active

Oc1cc2c(cc1O)[C@H](Cc1cccc3ccccc13)NCC2
IC50 (Platelet [9]): 69 µM
IC50 (Platelet [10]): 270 µM
IC50 (Platelet [1]): 0.38 µM
IC50 (Platelet [2]): 5.6 µM
IC50 (Platelet [3]): 16 µM
Activity (Rattus norvegicus [4]): Active
Activity (Rattus norvegicus [5]): Active
Activity (Rattus norvegicus [6]): Active
Activity (Rattus norvegicus [7]): Active

Oc1ccc(C[C@@H]2NCCc3cc(O)c(O)cc32)cc1 [(-)-HIGENAMINE]
IC50 (Platelet [1]): 1.6 µM
IC50 (Platelet [2]): 9.1 µM
IC50 (Platelet [3]): 25 µM
Activity (Rattus norvegicus [4]): Active
Activity (Rattus norvegicus [5]): Active
Activity (Rattus norvegicus [6]): Active
Activity (Rattus norvegicus [7]): Active
Activity (Rattus norvegicus [11]): Active
Activity (Rattus norvegicus [8]): Active

Oc1ccc(C[C@H]2NCCc3cc(O)c(O)cc32)cc1 [(+)-HIGENAMINE]
IC50 (Platelet [10]): > 1000 µM
IC50 (Platelet [1]): 14 µM
IC50 (Platelet [2]): 11 µM
IC50 (Platelet [3]): 15 µM
Activity (Rattus norvegicus [4]): Active
Activity (Rattus norvegicus [5]): Active
Activity (Rattus norvegicus [6]): Active
Activity (Rattus norvegicus [7]): Active
Activity (Rattus norvegicus [8]): Active

CC(=O)Oc1ccccc1C(=O)O [ASPIRIN]
IC50 (Platelet [9]): 420 µM
IC50 (Platelet [10]): > 1000 µM
IC50 (Platelet [1]): 53 µM
IC50 (Platelet [2]): 66 µM
IC50 (Platelet [3]): 340 µM

Oc1cc2c(cc1O)[C@H](Cc1ccc3ccccc3c1)NCC2
IC50 (Platelet [1]): 0.9 µM
IC50 (Platelet [2]): 6.2 µM
IC50 (Platelet [3]): 61 µM
Activity (Rattus norvegicus [4]): Active
Activity (Rattus norvegicus [5]): Active
Activity (Rattus norvegicus [6]): Active
Activity (Rattus norvegicus [7]): Active
Activity (Rattus norvegicus [11]): Active
Activity (Rattus norvegicus [8]): Active
